A short description of data set [1]: Cytotoxicity against HLF after 72 hrs by MTT assay. It counts as cell-based. Conditions: human, HLF cells. In outline: (§1)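 Cells were grown in DMEM with penicillin-streptomycin, L-glutamine and 10% FBS, then seeded at 5 × 10³ cells/well. MTT (5 mg mL^-1 stock) was added for 4 h, then dissolved in DMSO. A570 was read against a 690 nm reference, with at least four replicates. Inhibition was calculated versus blank-corrected vehicle control, giving GI50.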

The test system of data set [2] is A549. The data set is described as follows: Cytotoxicity against human A549 cells after 72 hrs by MTT assay. The format is functional. The note with it: A549, 72 h. In outline:
as §1
(In general: Tetrazolium dyes change colour on reduction, which living cells bring about.)

Data set [3] can be described thus: Cytotoxicity against human BEAS2B cells after 72 hrs by MTT assay. The format is cell-based, BEAS-2B. The procedure, abridged: as §1
The test system of data set [4] is SGC-7901. The data set can be described thus: Cytotoxicity against human SGC7901 cells after 72 hrs by MTT assay. The format is functional. The note with it: SGC-7901, 72 h. In outline: as §1
Data set [5] deals with MCF7. The data set is described as follows: Cytotoxicity against human MCF7 cells after 72 hrs by MTT assay. It counts as functional. The note with it: MCF7, 72 h. The procedure, abridged:
as §1

The subject of data set [6] is HCT-116. The data set can be described thus: Cytotoxicity against human HCT116 cells after 72 hrs by MTT assay. The format is functional. Conditions: HCT-116, 72 h. In outline:
(§2)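 Cells were maintained in F12/DMEM with penicillin-streptomycin, L-glutamine and 10% FBS, and plated at 5 × 10³ cells/well. Sixteen hours later, medium containing compound ([…]) or DMSO vehicle was added for 72 h. MTT (5 mg mL^-1 stock) was applied for 4 h and formazan dissolved in DMSO. Absorbance was read at 570/690 nm in at least quadruplicate. Growth inhibition versus blank-corrected controls gave GI50.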

The test system of data set [7] is HT-29. The data set is described as follows: Cytotoxicity against human HT-29 cells after 72 hrs by MTT assay. The format is functional. Conditions: HT-29, 72 h. In outline: as §2

A word on the GI50: it is the concentration at which growth is held to half of that of the control. The low end stands for more potent growth inhibition, the high end for less potent growth inhibition. For the compound `CCCCCC[C@H](O)COCCOC[C@@H](O)CCCCC(O)CCCCCCCC1=C[C@H](C)OC1=O` (stereo partly specified), the results for the GI50 at 72 h in data set [1] and in data set [3] were 11.1 µM and over 100 µM, respectively. The GI50 in data set [2] was 10.8 µM; in data set [4] it was 2 µM; in data set [5], 5.8 µM; in data set [6] it was 4.2 µM; in data set [7], 19.4 µM.
Turning to `C[C@H]1C=C(CCCCCCCC(O)CCCC[C@H](O)COCCOC[C@@H](O)CCCCC2CCCCC2)C(=O)O1` (stereo partly specified), the GI50 at 72 h in data set [1] came to 5.5 µM; in data set [3] it was 61 µM. In addition, the GI50 in data set [2] worked out at 4.5 µM; in data set [4], 0.75 µM; in data set [5] it was 1.8 µM; in data set [6] it was 1.6 µM; in data set [7] it was 5.4 µM.
With `C[C@H]1C=C(CCCCCCCC(O)CCCC[C@H](O)COCCOC[C@@H](O)CCCc2ccccc2)C(=O)O1` (stereo partly specified), the values for the concentration for 50% growth inhibition (GI50) at 72 h in data set [1] and in data set [3] were 7.4 µM and over 100 µM, respectively. The GI50 in data set [2] came out at 0.773 µM; in data set [4], 0.275 µM; in data set [5], 0.84 µM; in data set [6], 0.394 µM; in data set [7], 1.1 µM.
With `C[C@H]1C=C(CCCCCCCC(O)CCCC[C@H](O)COCCOC[C@@H](O)CCCc2cccc(O)c2)C(=O)O1` (stereo partly specified), the GI50 at 72 h in data set [1] and in data set [3] was over 100 µM each time. In addition, the GI50 in data set [2] was determined as 6 µM; in data set [4], 1 µM; in data set [5] it was 24.5 µM; in data set [6] it was 2.8 µM; in data set [7] it was 69 µM.
With `COc1ccc(CCC[C@H](O)COCCOC[C@@H](O)CCCCC(O)CCCCCCCC2=C[C@H](C)OC2=O)cc1` (stereo partly specified), the results for the GI50 at 72 h in data set [1] and in data set [3] were 11.3 µM and over 100 µM, respectively. The GI50 in data set [2] is 4.5 µM; in data set [4], 0.198 µM; in data set [5], 23.3 µM; in data set [6], 2.3 µM; in data set [7], 4.3 µM.
Turning to `C[C@H]1C=C(CCCCCCCC(O)CCCC[C@H](O)COCCOC[C@@H](O)CCCc2ccc(-c3ccccc3)cc2)C(=O)O1` (stereo partly specified), the GI50 at 72 h in data set [1] and in data set [3] was over 100 µM in each case. Further, the concentration for 50% growth inhibition (GI50) in data set [2] was determined as 0.177 µM; in data set [4], 0.02 µM; in data set [5], 0.154 µM; in data set [6] it was 0.134 µM; in data set [7] it was 0.355 µM.
Turning to `COc1ccc2cc(CCC[C@H](O)COCCOC[C@@H](O)CCCCC(O)CCCCCCCC3=C[C@H](C)OC3=O)ccc2c1` (stereo partly specified), the GI50 at 72 h in data set [1] is 10 µM; in data set [3], over 100 µM. In addition, the GI50 was determined as 3.7 µM in data set [2]; 0.082 µM in data set [4]; 12.6 µM in data set [5]; 1.1 µM in data set [6]; 1.1 µM in data set [7].
On to `CCCCCCCCCC[C@H](O)COCCOC[C@@H](O)CCCCCCCCCCCCC1=C[C@H](C)OC1=O`, for which the GI50 at 72 h in data set [1] stood at 20.9 µM; in data set [3], 120 µM. The GI50 in data set [2] is 0.305 µM; in data set [4], 0.065 µM; in data set [5], 0.276 µM; in data set [6] it was 0.113 µM; in data set [7], 0.291 µM.

(Values after ChEMBL document CHEMBL1649411, “Potent antitumor mimetics of annonaceous acetogenins embedded with an aromatic moiety in the left hydrocarbon chain part” (J Med Chem, 2011).)
